To fix the notation:
B1: tRNA (parent)
chain: GUUCCGUUGGCGUAAUGGUAACGCGUCUCCCUCCUAAGGAGAAGACUGCGGGUUCGAGUCCCGUACGGAACG

This sample holds only a part of the variants without activity.

In the data set the parent is B1. Kind of data set: yeast fitness relative to wild type (ratio to wild type); higher = fitter; tRNA-Arg(CCU), competitive growth, 37 C, YPD. In outline:
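For this measurement, the tRNA-Arg(CCU) gene was varied by chemical synthesis at a 3% per-site mutation rate across 69 sites, and each variant was placed at the native genomic locus in Saccharomyces cerevisiae. The pooled strains went through a 24-hour competition in YPD at 37°C in six parallel replicates, with amplicons from start and end populations read by 100-nucleotide paired-end sequencing. Darwinian fitness relative to wild type followed from the change in each genotype's frequency. Genotypes needed ≥ 100 starting reads, and estimates < 0.5 were set to 0.5.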
As for C5G G9C A57U, the yeast fitness was ≤ 0.5.

Take C5G G38C G68A: the yeast fitness is ≤ 0.5.

With C5G G25C G56A, the yeast fitness amounted to 0.62.

Regarding C5G G25A C34A C49G G50A, the yeast fitness was ≤ 0.5.

Consider C5G C33A A57G, for which the yeast fitness was determined as 0.59.

In the case of C5G G10A A20U C24U C34U A43U A69C, the yeast fitness turned out to be 0.667.

For the variant C5G G10C G52A A69U, the yeast fitness was ≤ 0.5.

As to C5G G9C G56C, the yeast fitness was ≤ 0.5.

As for C5G G25A A42C G68U, the yeast fitness is ≤ 0.5.

For C5G G18A C55A C61U, the yeast fitness was ≤ 0.5.

Take C5G G44C G67U: the yeast fitness was 1.02.

For C5G G9U A21C U54A A57G, the yeast fitness is ≤ 0.5.

With C5G C27G G44C U59A, the yeast fitness is ≤ 0.5.

As for C5G G44C C49G A69U, the yeast fitness is ≤ 0.5.

In the case of C5G G10C A37U G38A, the yeast fitness was ≤ 0.5.

With C5G G25C G44A A69C, the yeast fitness was ≤ 0.5.

Regarding C5G C31U G58C C62A, the yeast fitness was ≤ 0.5.

Consider C5G C33G C55U, for which the yeast fitness is 0.875.

In the case of C5G C27G C34G, the yeast fitness was ≤ 0.5.

Turning to C5G C27U C46U U54C, the yeast fitness is ≤ 0.5.

In the case of C5G G44C U64C, the yeast fitness worked out at 0.586.

With C5G G41C C49U, the yeast fitness stood at 0.543.

Consider C5G C24U C33U A57U A69U, for which the yeast fitness was ≤ 0.5.

With C5G C49U, the yeast fitness came out at 0.815.

With C5G G17A C34A G39C A40C G56C C61G C62G G68C, the yeast fitness is ≤ 0.5.

C5G C61A G67A: the yeast fitness came to 0.529.

Take C5G G23A G25C C49U: the yeast fitness came to 0.544.

Turning to C5G G10A C11G U16G C33G A65G, the yeast fitness was ≤ 0.5.

Turning to C5G G38A A43U G56A, the yeast fitness was ≤ 0.5.

For C5G C49U G58C, the yeast fitness turned out to be 0.622.

With C5G C34G C62G, the yeast fitness was 0.59.

With C5G G10C A43U C62A, the yeast fitness was ≤ 0.5.

For the variant C5G G41C U47G, the yeast fitness was ≤ 0.5.

Consider C5G G41C U47A, for which the yeast fitness was 0.526.

C5G G23A A45U G52C: the yeast fitness is 0.626.

As to C5G C27G C61U, the yeast fitness was ≤ 0.5.

With C5G G38C U47G C62U, the yeast fitness was ≤ 0.5.

For the variant C5G C27G C30U G51C C55A, the yeast fitness is ≤ 0.5.

In the case of C5G G17C G38C G52A, the yeast fitness is ≤ 0.5.

As for C5G C31U A36C G38A U54A, the yeast fitness is ≤ 0.5.

For the variant C5G C29G A65G, the yeast fitness was 0.565.

C5G C34G G38C G68C: the yeast fitness was ≤ 0.5.

C5G C61U A65U: the yeast fitness amounted to 0.557.

Take C5G G9A A65C: the yeast fitness was 0.596.

For the variant C5G G10C U47A A70G, the yeast fitness was ≤ 0.5.

Turning to C5G C31G G52C U54A C62G, the yeast fitness turned out to be 0.5.

For the variant C5G C46G A65C, the yeast fitness worked out at 0.668.

For C5G C27G A57C, the yeast fitness was ≤ 0.5.

Turning to C5G G18C G56C, the yeast fitness was ≤ 0.5.

As to C5G C30A A42C, the yeast fitness was ≤ 0.5.

As to C5G G12A U47C C62A, the yeast fitness was ≤ 0.5.

On to C5G G17C U47A C55A, for which the yeast fitness is 0.516.

Regarding C5G C31U G63A, the yeast fitness turned out to be 0.683.

Turning to C5G C29G A36U, the yeast fitness was ≤ 0.5.

Regarding C5G G12A A36U A42U U59C A65C, the yeast fitness is ≤ 0.5.

With C5G G48C, the yeast fitness turned out to be 0.758.

Consider C5G G17A A37C A65C, for which the yeast fitness was 0.588.

On to C5G G12C, for which the yeast fitness came out at 0.816.

Take C5G G25A A45C: the yeast fitness was determined as 0.705.

Regarding C5G C61G A65U, the yeast fitness is ≤ 0.5.

Regarding C5G G25C U47C, the yeast fitness is 0.545.

As for C5G C30G G67C, the yeast fitness was 0.543.

As to C5G G39C, the yeast fitness turned out to be 0.675.

With C5G G17C G25A G51A, the yeast fitness was ≤ 0.5.

As for C5G G9C C30G, the yeast fitness is ≤ 0.5.

Consider C5G G25A U28G G38C C62G C66U, for which the yeast fitness was ≤ 0.5.

In the case of C5G G9C A42G U54C U59C, the yeast fitness was ≤ 0.5.

With C5G G9C A14C, the yeast fitness is ≤ 0.5.

In the case of C5G G17A G38A A40G A69U, the yeast fitness is ≤ 0.5.

Take C5G C27U C66U: the yeast fitness came out at 0.654.

As to C5G C30G C66U, the yeast fitness is ≤ 0.5.

With C5G G10A A40G A70G, the yeast fitness is ≤ 0.5.

Regarding C5G G18A A42C A45C, the yeast fitness is ≤ 0.5.

Take C5G G17C C60U: the yeast fitness came to 0.686.

With C5G C27U C62U, the yeast fitness came to 0.626.

In the case of C5G C27U G67A, the yeast fitness came to 0.524.

For the variant C5G G52A G56C, the yeast fitness was ≤ 0.5.

Regarding C5G G10C U13G A37C, the yeast fitness came out at 0.508.

Regarding C5G G48A C49G, the yeast fitness was 0.658.

Regarding C5G C30G G52C, the yeast fitness was found to be 0.519.

For the variant C5G C30G G52A, the yeast fitness came to 0.523.

On to C5G C27U C61G, for which the yeast fitness is ≤ 0.5.

On to C5G G25A C46U A69U, for which the yeast fitness was 0.576.

As for C5G G51A G52A, the yeast fitness is ≤ 0.5.

In the case of C5G C62G, the yeast fitness was found to be 0.791.

As to C5G G38A U59C, the yeast fitness was ≤ 0.5.

For C5G G18A G48C G67A, the yeast fitness is ≤ 0.5.

For the variant C5G C33U G56C, the yeast fitness amounted to 0.575.

On to C5G G10C, for which the yeast fitness came to 0.651.

Take C5G G9C G18A G25C A37C A43G: the yeast fitness was ≤ 0.5.

Turning to C5G G25A U47C, the yeast fitness came to 0.781.

For the variant C5G G17C C62U A65C, the yeast fitness stood at 0.52.

With C5G G10A C29G, the yeast fitness was ≤ 0.5.

In the case of C5G G18A G25A C61A, the yeast fitness was ≤ 0.5.

Turning to C5G G44C C62U C66U A69C, the yeast fitness was 0.515.

Turning to C5G G6C C33A A40U A70C, the yeast fitness was ≤ 0.5.

For the variant C5G C49G G63A, the yeast fitness turned out to be 0.57.

Consider C5G C27U U54C, for which the yeast fitness turned out to be 0.747.

On to C5G G23A U54A, for which the yeast fitness is ≤ 0.5.

Turning to C5G C27U A43U, the yeast fitness came to 0.54.

Consider C5G C49U C61G, for which the yeast fitness was determined as 0.534.

As for C5G G25A G68C, the yeast fitness turned out to be 0.69.

For C5G C34G C66U, the yeast fitness was ≤ 0.5.

Turning to C5G G10A C11G U16G, the yeast fitness was ≤ 0.5.

Regarding C5G G18C C62A, the yeast fitness was ≤ 0.5.

Take C5G G25C A37G: the yeast fitness stood at 0.504.

For the variant C5G G18A A20U C55G, the yeast fitness is ≤ 0.5.

Take C5G C61G: the yeast fitness was determined as 0.63.

Consider C5G C61U, for which the yeast fitness came out at 0.736.

As for C5G C61A, the yeast fitness was 0.651.

For the variant C5G G50A C55G A65C, the yeast fitness stood at 0.551.

Regarding C5G C29U A70C, the yeast fitness was found to be 0.527.

Turning to C5G C31U A36C G38A G56A A70U, the yeast fitness is ≤ 0.5.

Turning to C5G G48C G56A, the yeast fitness stood at 0.544.

For the variant C5G G17C A20C A21U C27U C33G G67A, the yeast fitness was determined as 0.595.

Regarding C5G C34G U47A C62A G63A, the yeast fitness is ≤ 0.5.

Take C5G G6A G48A: the yeast fitness is ≤ 0.5.

Turning to C5G C27G C33U G56A, the yeast fitness is 0.527.

For C5G C31U U32C U54G C55U C61U, the yeast fitness is ≤ 0.5.

C5G G51C U54A: the yeast fitness is ≤ 0.5.

C5G G17C U47A C55A G68A: the yeast fitness was 0.562.

For the variant C5G C27U G51A C60G A70G, the yeast fitness is ≤ 0.5.

For C5G C62U C66G, the yeast fitness was determined as 0.641.

With C5G C27G C29U C31U A45G C49A C66U, the yeast fitness is ≤ 0.5.

Take C5G C31U C49G C66U: the yeast fitness was ≤ 0.5.

In the case of C5G C55U C61A A65U, the yeast fitness was determined as 0.669.

For C5G G44C, the yeast fitness was found to be 0.688.

As for C5G G10A G52A, the yeast fitness was 0.741.

Consider C5G G39C A70G, for which the yeast fitness was 0.596.

For C5G G17A A40C, the yeast fitness stood at 0.651.

C5G C33G G67A: the yeast fitness was ≤ 0.5.

With C5G G12A A36U A42U U59C, the yeast fitness is ≤ 0.5.

In the case of C5G G17A C22U C46U C66U A70C, the yeast fitness turned out to be 0.62.

With C5G C46U G68C, the yeast fitness amounted to 0.596.

On to C5G G18C, for which the yeast fitness was 0.733.

On to C5G G18A, for which the yeast fitness came out at 0.713.

As for C5G G50C G51C G56A, the yeast fitness was ≤ 0.5.

For the variant C5G G10C G52A, the yeast fitness is ≤ 0.5.

Take C5G G12U A45U A57U: the yeast fitness is ≤ 0.5.

Regarding C5G G10A C11G U16G C33G C61A, the yeast fitness is ≤ 0.5.

Take C5G C60A A69C: the yeast fitness was found to be 0.532.

In the case of C5G C49G G50A A57C, the yeast fitness was ≤ 0.5.

For C5G G12A C46U, the yeast fitness amounted to 0.572.

In the case of C5G G17C A43U, the yeast fitness came out at 0.516.

Take C5G C62U A69C: the yeast fitness turned out to be 0.708.

Turning to C5G C61U A70G, the yeast fitness was found to be 0.707.

For C5G G23C C33U A43C, the yeast fitness was ≤ 0.5.

Regarding C5G G10A C11G U16G C33G U59C, the yeast fitness was ≤ 0.5.

Regarding C5G C55U C61A, the yeast fitness stood at 0.605.

Regarding C5G G39A C46U G67A, the yeast fitness was ≤ 0.5.

C5G C34U C46A C62U: the yeast fitness was ≤ 0.5.

Consider C5G C30U U32A C61G, for which the yeast fitness is ≤ 0.5.

As to C5G C29G G52A G67A, the yeast fitness was ≤ 0.5.

Regarding C5G C27G A45C, the yeast fitness was ≤ 0.5.

Take C5G C27U G63A: the yeast fitness was ≤ 0.5.

For the variant C5G G9A C31G, the yeast fitness came out at 0.767.

For the variant C5G G17C A20C A21U C27U C33G, the yeast fitness was ≤ 0.5.

C5G G9C U28C C55U: the yeast fitness is ≤ 0.5.

As for C5G G17C G25A A40C G68A, the yeast fitness was ≤ 0.5.

As to C5G G23C G48A G67A, the yeast fitness came to 0.567.

As for C5G G6C U26G C61U, the yeast fitness came out at 0.59.

Regarding C5G G12C G18A C24U C29U A36G A45C A69C, the yeast fitness was ≤ 0.5.

Regarding C5G G10A C11G U16G C33G U47A C60A, the yeast fitness was ≤ 0.5.

Turning to C5G C30U, the yeast fitness is 0.799.

For the variant C5G C49U U59G, the yeast fitness stood at 0.579.

Turning to C5G G51U G67C, the yeast fitness is ≤ 0.5.

For C5G G18C C31A G38U, the yeast fitness is ≤ 0.5.

The values are drawn from the RNAGym collection of RNA variant scans (doi:10.1126/science.aae0568).
